Experiment [1] in a line: Her2 expression decrease, cell viability multiplex – SKBR3 breast tumor cells, AlphaScreen, ATP viability, primary screen (AID 461;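 active means Her2 level under about 52% in both replicate screens, with viability over 70% of control, limit read from the data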;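 on Her2 level: lower value means less Her2 protein in the cells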;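 on viability: percent of carrier control wells set as 100% viability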). The conditions noted are these: SKBR3 Her2 protein level, 18-24 h, measured here: SKBR3 viability, ATP luminescence, at 10 µM. A general note: Alpha assays give light when donor and acceptor beads are brought close together.
The target of experiment [2] is Receptor tyrosine-protein kinase erbB-2 (Homo sapiens) (UniProt P04626). Described as above. Particulars: 18-24 h, at 10 µM, stronger effect = lower value.
Experiment [3] can be described thus: reduced viability of SK-BR-3 breast cancer cells – cell-based, 24 h, human, pilot screen (AID 572).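 Further: compound exposure lasted between 18 and 24 h rather than exactly 24 h; 100% = carrier-treated control wells.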 Particulars: SK-BR-3 viability, CellTiter-Glo luminescence, at 10 µM, stronger effect = lower value. (In general: Cellular ATP, detected with luciferase, serves as a proxy for viable cell number.)
Experiment [4] in a line: HUVEC growth inhibition – cell-based, human, primary screen (AID 575;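 active means viability at or below 30% in both replicate assays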;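 further: 100% = median of untreated cell wells with 0.1% DMSO on each plate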). Particulars: HUVEC proliferation, CellTiter-Glo luminescence, 72 h; at 10 µM; stronger effect = lower value. In short, it runs like this:
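Test system – primary HUVEC, no more than 12 passages · Dosing – one dose, 10 µM final, 0.1% DMSO · Times – 72 h treatment at 37 °C · Measured by – ATP-based CellTiter-Glo luminescent read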

Experiment [5] is described as follows: H69AR cell proliferation blockers – human, duplicate replicates, primary screen (AID 580;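 active means viability at or under a set limit in both replicates, limit being median viability minus 3 SD, cut at about 48% in these data, passing the limit was not always enough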;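 further: 100% = mean luminescence of untreated wells and 0% = no signal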). The conditions noted are these: H69AR lung tumor cells viability, ATP luminescence, 72 h; at 10 µM; stronger effect = lower value.
Experiment [6] is described as follows: MRP1 drug-resistance reversers in H69AR cells – cell-based, doxorubicin co-treatment, pilot screen (AID 601;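 active means viability loss from added drug above about 55%, and viability with drug at most 40%, in both replicates, limit read from the data, passing the limit was not always enough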). Particulars: CellTiter-Glo, 72 h, at 10 µM; for differential viability (reversal): stronger effect = higher value.
The nature of experiment [7]: yeast transport mutant growth inhibition pilot in 384-well plates, post-Golgi transport modulator project (AID 636; in the data active means inhibition above about 31%). Particulars: absorbance 615 nm, about 18 h, stronger effect = higher value.
Experiment [8] in a line: growth suppression of yeast trafficking mutant, preliminary HTS, modulators of trafficking downstream of Golgi apparatus project, 1536-format plate, OD 615 nm (AID 637; in the data active means inhibition above about 30%). The conditions noted are these: yeast transport mutant growth, absorbance 615 nm, 18 h; stronger effect = higher value.
Where [9] appears, read: H69AR cells + 2 uM doxorubicin, measured here: viability with 2 uM doxorubicin, stronger effect = lower value.
The mark [10] stands for this setting: H69AR cells, compound alone cytotoxicity.

SMILES strings stand for the structures. Calls of active or inactive are those of the source.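 How the source made its calls, unless noted: active means viability at or below 10% of carrier control in both of two separate runs; inconclusive means viability at or below 10% in only one of the two runs; inactive means the rest.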

Receptor tyrosine-protein kinase erbB-2 (Homo sapiens), sequence (P04626 whole entry, looked up): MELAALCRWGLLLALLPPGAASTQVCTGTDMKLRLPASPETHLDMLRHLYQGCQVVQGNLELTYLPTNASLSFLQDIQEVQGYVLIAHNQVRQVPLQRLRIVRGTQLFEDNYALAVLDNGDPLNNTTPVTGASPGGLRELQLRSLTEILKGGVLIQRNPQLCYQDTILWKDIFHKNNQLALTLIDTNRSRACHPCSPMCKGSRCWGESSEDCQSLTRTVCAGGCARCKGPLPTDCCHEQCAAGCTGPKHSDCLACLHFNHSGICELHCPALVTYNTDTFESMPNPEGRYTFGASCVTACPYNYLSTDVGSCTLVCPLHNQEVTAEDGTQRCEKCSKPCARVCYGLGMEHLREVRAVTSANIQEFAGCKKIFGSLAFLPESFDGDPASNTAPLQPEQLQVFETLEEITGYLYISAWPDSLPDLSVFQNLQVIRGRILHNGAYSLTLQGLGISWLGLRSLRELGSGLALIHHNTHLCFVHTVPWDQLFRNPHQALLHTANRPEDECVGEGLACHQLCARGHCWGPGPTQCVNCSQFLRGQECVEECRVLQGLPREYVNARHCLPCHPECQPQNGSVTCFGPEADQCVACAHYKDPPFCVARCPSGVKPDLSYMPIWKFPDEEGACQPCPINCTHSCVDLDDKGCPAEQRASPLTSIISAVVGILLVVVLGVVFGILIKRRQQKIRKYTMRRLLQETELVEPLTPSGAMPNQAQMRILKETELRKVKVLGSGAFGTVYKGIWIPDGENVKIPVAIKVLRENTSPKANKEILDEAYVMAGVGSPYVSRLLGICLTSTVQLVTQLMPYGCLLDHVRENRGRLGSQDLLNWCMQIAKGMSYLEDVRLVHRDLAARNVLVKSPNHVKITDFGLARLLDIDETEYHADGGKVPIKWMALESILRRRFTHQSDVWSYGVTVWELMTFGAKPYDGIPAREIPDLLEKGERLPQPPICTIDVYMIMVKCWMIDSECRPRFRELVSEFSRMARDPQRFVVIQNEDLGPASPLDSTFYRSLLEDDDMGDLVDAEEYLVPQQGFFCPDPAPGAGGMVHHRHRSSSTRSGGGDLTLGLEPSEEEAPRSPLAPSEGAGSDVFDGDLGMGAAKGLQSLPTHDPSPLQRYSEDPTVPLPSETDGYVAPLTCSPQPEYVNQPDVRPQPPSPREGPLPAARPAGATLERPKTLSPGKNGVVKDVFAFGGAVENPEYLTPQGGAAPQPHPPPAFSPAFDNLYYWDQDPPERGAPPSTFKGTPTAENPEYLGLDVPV

The viability is a read-out of living cells in per cent, often relative to untreated cells. For orientation: inhibition means the drop in the measured response relative to a control, in per cent. In the case of `COc1ccc(OC)c(CNC(=O)COc2cc(=O)n(C)c3ccccc23)c1`, the viability in experiment [1] was 82%; in experiment [3] it was 82% (inactive); in experiment [4], 105% (inactive); in experiment [5], 88% (inactive); in experiment [6] (setting [9]) it was 85%; in experiment [6] (setting [10]) it was 88%. Also, the Her2 level in experiment [2] is 86.5% (inactive). In addition, the differential viability (reversal) in experiment [6] (H69AR cells + 2 uM doxorubicin) was 2.97% (inactive). For the same compound, the inhibition in experiment [7] was 2.31% (inactive); in experiment [8], -4.67% (inactive).
Regarding `NC(=O)C1CCN(CC(=O)N2c3ccccc3CCc3ccccc32)CC1`, the viability in experiment [1] was 117%; in experiment [3], 117% (inactive); in experiment [4], 103% (inactive); in experiment [5], 93.9% (inactive); in experiment [6] (setting [9]) it was 92.3%; in experiment [6] (setting [10]) it was 93.9%. Also, the Her2 level in experiment [2] is 114% (inactive). Moreover, the differential viability (reversal) in experiment [6] (H69AR cells + 2 uM doxorubicin) is 1.55% (inactive). Moreover, the values for the inhibition in experiment [7] and in experiment [8] were -5.53% (inactive) and 5.25% (inactive), respectively.
For `CCC(NC(=O)Nc1cc(OC)c(OC)c(OC)c1)(C(F)(F)F)C(F)(F)F`, the viability in experiment [1] was 112%; in experiment [3], 112% (inactive); in experiment [4], 105% (inactive); in experiment [5] it was 93% (inactive); in experiment [6] (setting [9]), 101%; in experiment [6] (setting [10]), 93%. Moreover, the Her2 level in experiment [2] is 83.5% (inactive). For the same compound, the differential viability (reversal) in experiment [6] (H69AR cells + 2 uM doxorubicin) is -7.81% (inactive). The inhibition in experiment [7] is -4.47% (inactive); in experiment [8] it was 11% (inactive).
Consider `COc1ccc(Cc2nc(-c3ccc(NC(=O)c4cccnc4)cc3)no2)cc1`, for which the viability is 109% in experiment [1]; 109% (inactive) in experiment [3]; 123% (inactive) in experiment [4]; 17.7% (active) in experiment [5]; 17.7% in experiment [6] (setting [9]); 17.7% in experiment [6] (setting [10]). Also, the Her2 level in experiment [2] was 84.5% (inactive). Moreover, in experiment [6] (H69AR cells + 2 uM doxorubicin), the differential viability (reversal) was -0.01% (inactive). In addition, the inhibition was -7.7% (inactive) in experiment [7] and 7.94% (inactive) in experiment [8].
As to `COC(=O)CCN1CCC(C(N)=O)CC1`, the viability in experiment [1] is 100%; in experiment [3], 100% (inactive); in experiment [4], 102% (inactive); in experiment [5], 100% (inactive); in experiment [6] (setting [9]) it was 85.1%; in experiment [6] (setting [10]) it was 100%. Moreover, the Her2 level in experiment [2] is 113% (inactive). Also, the differential viability (reversal) in experiment [6] (H69AR cells + 2 uM doxorubicin) was 15% (inactive). In addition, the figures for the inhibition in experiment [7] and in experiment [8] were -6.8% (inactive) and 2.46% (inactive), respectively.
For the compound `Cc1cccc(-c2nnn(CC/C(N)=N/O)n2)c1`, the viability in experiment [1] is 85%; in experiment [3], 85% (inactive); in experiment [4], 85.3% (inactive); in experiment [5], 104% (inactive); in experiment [6] (setting [9]), 105%; in experiment [6] (setting [10]), 104%. In addition, in experiment [2], the Her2 level is 84.5% (inactive). The differential viability (reversal) in experiment [6] (H69AR cells + 2 uM doxorubicin) is -1.3% (inactive). In addition, the inhibition in experiment [7] is -2.53% (inactive); in experiment [8], -0.16% (inactive).
As for `CC(=O)c1cccc(NC(=O)N2CCCc3ccccc32)c1`, the viability was 105% in experiment [1]; 105% (inactive) in experiment [3]; 95% (inactive) in experiment [4]; 93.6% (inactive) in experiment [5]; 90.7% in experiment [6] (setting [9]); 93.6% in experiment [6] (setting [10]). For the same compound, the Her2 level in experiment [2] was 104% (inactive). For the same compound, the differential viability (reversal) in experiment [6] (H69AR cells + 2 uM doxorubicin) is 2.88% (inactive). In addition, the inhibition was -3.73% (inactive) in experiment [7] and 3.93% (inactive) in experiment [8].
In the case of `COCCOC(=O)c1c(C)oc2ccc(NS(=O)(=O)c3ccc(F)cc3)cc12`, the viability in experiment [1] was 85.5%; in experiment [3], 85.5% (inactive); in experiment [4] it was 93% (inactive); in experiment [5], 90.5% (inactive); in experiment [6] (setting [9]) it was 95.2%; in experiment [6] (setting [10]) it was 90.5%. For the same compound, the Her2 level in experiment [2] is 90.5% (inactive). Also, the differential viability (reversal) in experiment [6] (H69AR cells + 2 uM doxorubicin) is -4.71% (inactive). For the same compound, the values for the inhibition in experiment [7] and in experiment [8] were -2.43% (inactive) and 2.7% (inactive), respectively.
Take `Cc1ccc(S(=O)(=O)N(C)Cc2cc3ccccc3[nH]c2=O)cc1`: the viability in experiment [1] was 114%; in experiment [3] it was 114% (inactive); in experiment [4], 111% (inactive); in experiment [5] it was 91.5% (inactive); in experiment [6] (setting [9]), 87.9%; in experiment [6] (setting [10]) it was 91.5%. In addition, the Her2 level in experiment [2] was 86.5% (inactive). For the same compound, in experiment [6] (H69AR cells + 2 uM doxorubicin), the differential viability (reversal) was 3.6% (inactive). Besides, the inhibition was 0.26% (inactive) in experiment [7] and -6.91% (inactive) in experiment [8].
As to `COc1ccc(Cn2nnnc2C(c2ccccc2OC)N2CCC(C(N)=O)CC2)cc1` (stereo not given), the viability in experiment [1] was 100%; in experiment [3], 100% (inactive); in experiment [4] it was 105% (inactive); in experiment [5] it was 85.4% (inactive); in experiment [6] (setting [9]), 84%; in experiment [6] (setting [10]), 85.4%. Further, the Her2 level in experiment [2] was 91% (inactive). Also, in experiment [6] (H69AR cells + 2 uM doxorubicin), the differential viability (reversal) was 1.34% (inactive). For the same compound, the inhibition in experiment [7] is -5.73% (inactive); in experiment [8], 8.52% (inactive).
Regarding `CCC(Oc1ccc2ccccc2c1)C(=O)O` (stereo not given), the viability is 89.5% in experiment [1]; 89.5% (inactive) in experiment [3]; 85.6% (inactive) in experiment [4]; 80.1% (inactive) in experiment [5]; 81.6% in experiment [6] (setting [9]); 80.1% in experiment [6] (setting [10]). Further, in experiment [2], the Her2 level was 98.5% (inactive). The differential viability (reversal) in experiment [6] (H69AR cells + 2 uM doxorubicin) is -1.54% (inactive). Besides, the inhibition in experiment [7] was -3.33% (inactive); in experiment [8], 1.15% (inactive).
In the case of `Cc1cc(=O)oc2ccc(OCC(=O)N3CCC(C)CC3)cc12`, the viability in experiment [1] was 87%; in experiment [3] it was 87% (inactive); in experiment [4], 92.3% (inactive); in experiment [5], 96.3% (inactive); in experiment [6] (setting [9]), 90.7%; in experiment [6] (setting [10]) it was 96.3%. In addition, the Her2 level in experiment [2] is 90% (inactive). Besides, the differential viability (reversal) in experiment [6] (H69AR cells + 2 uM doxorubicin) is 5.65% (inactive). The inhibition in experiment [7] is -1.05% (inactive); in experiment [8], 1.15% (inactive).
Take `CCOC(=O)c1sc2nc(C)cc(C)c2c1N`: the viability in experiment [1] was 105%; in experiment [3], 105% (inactive); in experiment [4], 110% (inactive); in experiment [5], 98.4% (inactive); in experiment [6] (setting [9]), 82.8%; in experiment [6] (setting [10]) it was 98.4%. The Her2 level in experiment [2] is 95% (inactive). In experiment [6] (H69AR cells + 2 uM doxorubicin), the differential viability (reversal) is 15.6% (inactive). In addition, the inhibition in experiment [7] is -5.07% (inactive); in experiment [8], 4.52% (inactive).
On to `COc1ccc(OC)c(S(=O)(=O)N2c3ccccc3CC2C)c1` (stereo not given), for which the viability in experiment [1] is 82.5%; in experiment [3] it was 82.5% (inactive); in experiment [4], 77.6% (inactive); in experiment [5] it was 89.4% (inactive); in experiment [6] (setting [9]) it was 101%; in experiment [6] (setting [10]), 89.4%. Further, the Her2 level in experiment [2] was 109% (inactive). Moreover, the differential viability (reversal) in experiment [6] (H69AR cells + 2 uM doxorubicin) is -11.7% (inactive). Also, the values for the inhibition in experiment [7] and in experiment [8] were -4.86% (inactive) and -3.93% (inactive), respectively.
As to `CC(C)(C)C(=O)Oc1cc(N)n(S(=O)(=O)c2ccccc2)n1`, the viability in experiment [1] was 93.5%; in experiment [3] it was 93.5% (inactive); in experiment [4], 102% (inactive); in experiment [5], 87.1% (inactive); in experiment [6] (setting [9]), 83.5%; in experiment [6] (setting [10]) it was 87.1%. Besides, the Her2 level in experiment [2] is 101% (inactive). Also, the differential viability (reversal) in experiment [6] (H69AR cells + 2 uM doxorubicin) is 3.59% (inactive). Also, the results for the inhibition in experiment [7] and in experiment [8] were 0.53% (inactive) and -5.27% (inactive), respectively.

(Values after PubChem BioAssay.)
